Screening data as filed in PubChem BioAssay.
The list is not random: actives were taken first. Their share in the collection is about 2.2%.
VIM-2 inhibitor: inhibitors of Pseudomonas aeruginosa VIM-2 metallo-beta-lactamase. purified VIM-2, nitrocefin hydrolysis, epi-absorbance fluorescence. inhibition, % at 5.6 µM. actives 0.89% (n = 290,000). AID 1527;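 active = inhibition above the mean of all tested compounds plus 3 SD, cutoff set per screening run, cut at about 7.5% in these data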;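 also: red hydrolysis product quenches plate fluorescence so inhibitors raise well fluorescence; 0% = enzyme with DMSO and 100% = DMSO without enzyme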
eIF4H FP inh: inhibitors of RNA binding by human eIF4H; inhibition, % at 35 µM; AID 2012; actives 0.94% (n = 290,000); eIF4H fluorescence polarization binding assay; Q15056;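 also: calls also rest on retests at 20 µM and on dose response follow-up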
MLLE-PAM2 inh: blocks PAM2 peptide binding to the PABP1 MLLE domain; inhibition, % at 20 µM; AID 588489; actives 0.36% (n = 360,000); GST-MLLE / FITC-PAM2 fluorescence polarization; in the data active = inhibition above about 35%, passing the limit was not always enough;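 also: plate controls were DMSO wells with GST-MLLE for no effect and wells lacking GST-MLLE protein for full effect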
PABP polyA inh: PABP-poly(A) binding inhibition | P11940 | PABP-poly(A) RNA binding, fluorescence polarization | calls only at 35 µM | actives 1% (n = 290,000) | AID 2014;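 also: calls also rest on retests at 20 µM and on dose response follow-up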
IMP-1 inhibitor: inhibitors of Pseudomonas aeruginosa IMP-1 metallo-beta-lactamase; inhibition, % at 5.6 µM; purified IMP-1, nitrocefin hydrolysis, epi-absorbance fluorescence; actives 0.45% (n = 290,000);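 active = inhibition above the mean plus 3 SD of all compounds in the same screening run, cut at about 4.5% in these data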;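 also: 0% = IMP-1 with DMSO and 100% = DMSO wells lacking enzyme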
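System: purified IMP-1; amount: IMP-1 0.2 nM before substrate addition; compound: single dose, 5.6 µM; times: 25 °C, 15 min preincubation, 25 min reaction; signal: Epi-absorbance via hydrolysed-nitrocefin quenching of white-plate fluorescence, 480/530 nm, EDTA stop; benchmarks: DMSO with and without IMP-1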
The depositor's hits bear a star. Unless noted, no rule for the calls is given here.

What do the screens show for `COc1ccccc1NC(=S)NC(=O)C1CC1`?
VIM-2 inhibitor: -4.3; eIF4H FP inh: -5.1; MLLE-PAM2 inh: 19.7; PABP polyA inh: inactive; IMP-1 inhibitor: -4.2

How did Fc1ccc(CSc2ccc3nnc(-c4cccs4)n3n2)cc1 do in these assays?
VIM-2 inhibitor: -1.5; eIF4H FP inh: -3.1; MLLE-PAM2 inh: 10.2; PABP polyA inh: inactive; IMP-1 inhibitor: -0.8

How did COC(=O)c1[nH]c2ccccc2c1NC(=O)CN1CCN(c2cccc(OC)c2)C(C)C1 (stereo unspecified) do in these assays?
VIM-2 inhibitor: -2.5; eIF4H FP inh: 5.4; MLLE-PAM2 inh: -8.5; PABP polyA inh: inactive; IMP-1 inhibitor: 5.8*

What do the screens show for `CC[n+]1ccc(C)c2cc(S(=O)C(F)(F)F)ccc21` (stereo unspecified)?
VIM-2 inhibitor: -0.2; eIF4H FP inh: inconclusive; MLLE-PAM2 inh: 19.9; PABP polyA inh: active; IMP-1 inhibitor: -3.3

How did O=C1NC(=O)N2CCSC2(Cc2ccccc2)N1 (stereo unspecified) do in these assays?
MLLE-PAM2 inh: 41.2*

Results for CCc1cc(=O)oc2c(C)c(OC(C)C(=O)NC3CC(C)(C)NC(C)(C)C3)ccc12 (stereo unspecified) ?
VIM-2 inhibitor: 8.1*; eIF4H FP inh: 2.3; MLLE-PAM2 inh: -0.3; PABP polyA inh: inactive; IMP-1 inhibitor: 1.5

Results for Cc1ccc(S(=O)(=O)NC(CC(C)C)C(=O)NCC(C)(C)N2CCOCC2)cc1 (stereo unspecified) ?
MLLE-PAM2 inh: 6.5

How did COC(=O)/C=C1/SC(=NC(=O)c2ccc(Cl)cc2)NC1=O do in these assays?
MLLE-PAM2 inh: 13.7

Results for CCN1CCN(CCCNC(=O)C2CCN(c3nnc(-n4c(C)ccc4C)s3)CC2)CC1 ?
VIM-2 inhibitor: -1.1; eIF4H FP inh: -2.6; MLLE-PAM2 inh: 3.1; PABP polyA inh: inactive; IMP-1 inhibitor: -0.6

Results for O=C(COc1coc(CN2CCN(c3ccc(F)cc3)CC2)cc1=O)NCC1CCCO1 (stereo unspecified) ?
MLLE-PAM2 inh: 6.3

How did CCOC(=O)c1[nH]c2c(c1C)C(=O)CC(c1ccco1)C2 (stereo unspecified) do in these assays?
VIM-2 inhibitor: -1.8; eIF4H FP inh: 99.3*; MLLE-PAM2 inh: -13.8; PABP polyA inh: active; IMP-1 inhibitor: -1.8

How did O=C(CCN1C(=O)C2C3CCC(C3)C2C1=O)Nc1cccc(Cl)c1 (stereo unspecified) do in these assays?
VIM-2 inhibitor: 2.6; eIF4H FP inh: 10.5; MLLE-PAM2 inh: 2.5; PABP polyA inh: inactive; IMP-1 inhibitor: 5.9*

What do the screens show for `N/C(=N\OC(=O)c1ccccc1Br)c1cccc([N+](=O)[O-])c1`?
VIM-2 inhibitor: -3.3; eIF4H FP inh: -7.5; MLLE-PAM2 inh: -1.9; PABP polyA inh: inactive; IMP-1 inhibitor: 1.7

What do the screens show for `O=C(c1ccco1)N(CCC(c1ccccc1)c1ccco1)Cc1ccco1` (stereo unspecified)?
VIM-2 inhibitor: -1.1; eIF4H FP inh: 68.3*; MLLE-PAM2 inh: -10.3; PABP polyA inh: inactive; IMP-1 inhibitor: -2.0

How did CN(C)c1ccc(CNC(=O)C2Cc3c(-c4cccc(C(N)=O)c4)ccnc3O2)cc1 (stereo unspecified) do in these assays?
MLLE-PAM2 inh: 4.1

Results for COc1cc(/C=C/C(=O)CC(=O)/C=C/c2ccc(O)c(OC)c2)ccc1O ?
VIM-2 inhibitor: -1.2; eIF4H FP inh: 49.6; MLLE-PAM2 inh: -79.0; PABP polyA inh: inactive; IMP-1 inhibitor: 17.8*

What do the screens show for `NS(=O)(=O)c1ccc(NC(=O)C2Cc3ccccc3CN2C(=O)c2ccco2)cc1` (stereo unspecified)?
VIM-2 inhibitor: -5.5; eIF4H FP inh: 70.2*; MLLE-PAM2 inh: 12.9; PABP polyA inh: active; IMP-1 inhibitor: 0.4

How did CCOC(=O)c1c(CSc2ccc(C)cc2)n(C)c2cc(Br)c(O)c(CN(C)C)c12 do in these assays?
VIM-2 inhibitor: -2.1; eIF4H FP inh: 18.3; MLLE-PAM2 inh: 99.6*; PABP polyA inh: inactive; IMP-1 inhibitor: -1.6

How did Cc1ccc(CC2C(=O)N(c3ncccn3)C(=O)C2C)cc1 (stereo unspecified) do in these assays?
VIM-2 inhibitor: 0.6; eIF4H FP inh: -1.0; MLLE-PAM2 inh: -3.4; PABP polyA inh: inactive; IMP-1 inhibitor: 4.9*

How did CC(C)n1nc(C(=O)Oc2cc(Cl)ccc2Cl)c2ccccc2c1=O do in these assays?
VIM-2 inhibitor: -4.9; eIF4H FP inh: -7.3; MLLE-PAM2 inh: 5.5; PABP polyA inh: inactive; IMP-1 inhibitor: -4.1

What do the screens show for `CCC1CCCCN1CCCNC(=O)c1cc2c(=O)[nH]c3ccccc3c2n1C` (stereo unspecified)?
VIM-2 inhibitor: 8.9*; eIF4H FP inh: -5.4; MLLE-PAM2 inh: -7.5; PABP polyA inh: inactive; IMP-1 inhibitor: -1.9

How did Fc1ccc(CSc2ccc3nnc(-c4ccccn4)n3n2)cc1 do in these assays?
VIM-2 inhibitor: 9.3*; eIF4H FP inh: -6.3; MLLE-PAM2 inh: -4.5; PABP polyA inh: inactive; IMP-1 inhibitor: -4.6

Results for CCCc1nnc(NC(=O)OCC)s1 ?
VIM-2 inhibitor: -4.0; eIF4H FP inh: -12.7; MLLE-PAM2 inh: 2.3; PABP polyA inh: inactive; IMP-1 inhibitor: -4.1

Results for N#C/C(=N\Nc1cccc2ccccc12)c1nnc2n1CCCCC2 ?
VIM-2 inhibitor: -2.2; eIF4H FP inh: 85.5*; MLLE-PAM2 inh: 0.5; PABP polyA inh: active; IMP-1 inhibitor: -2.8

How did COc1cccc(C(=O)Nc2nnc(CCS(=O)(=O)c3ccc(C)cc3)s2)c1 do in these assays?
VIM-2 inhibitor: 7.9*; eIF4H FP inh: 2.0; MLLE-PAM2 inh: 5.1; PABP polyA inh: inactive; IMP-1 inhibitor: 0.3

How did N#C/C(=C\c1c[nH]c2ccccc12)c1nnc2n1CCCCC2 do in these assays?
VIM-2 inhibitor: -1.5; eIF4H FP inh: 6.6; MLLE-PAM2 inh: -7.4; PABP polyA inh: inactive; IMP-1 inhibitor: -2.5

Results for O=C(Nc1ccccc1N1CCN(C(=O)c2ccccc2)CC1)c1ccc(Br)o1 ?
VIM-2 inhibitor: -2.9; eIF4H FP inh: 3.8; MLLE-PAM2 inh: -6.7; PABP polyA inh: inactive; IMP-1 inhibitor: 5.9*

Results for Cc1nc2ccc(C(=O)Nc3ccccc3Cl)cc2s1 ?
VIM-2 inhibitor: -1.1; eIF4H FP inh: -8.6; MLLE-PAM2 inh: 9.0; PABP polyA inh: inactive; IMP-1 inhibitor: 0.6

Results for CCOC(=O)CSc1nnc2c3ccccc3n(C)c2n1 ?
VIM-2 inhibitor: 4.2; eIF4H FP inh: -15.9; MLLE-PAM2 inh: -0.5; PABP polyA inh: inactive; IMP-1 inhibitor: -3.1

Results for C#CCOCCOCCOCCNc1nc(N2CCOCC2)nc(N2CCN(C(=O)[C@H](CCCCN)n3cc([C@@H](N)CO)nn3)CC2)n1 ?
VIM-2 inhibitor: -1.6; eIF4H FP inh: 27.1; MLLE-PAM2 inh: -2.8; PABP polyA inh: inactive; IMP-1 inhibitor: -1.7

How did CN(C(=O)CSc1nnc(-c2cccnc2)n1-c1ccccc1F)C1CCS(=O)(=O)C1 (stereo unspecified) do in these assays?
VIM-2 inhibitor: -0.5; eIF4H FP inh: 39.2*; MLLE-PAM2 inh: -22.5; PABP polyA inh: active; IMP-1 inhibitor: -1.7

Results for C(=N\C(/N=C/c1ccco1)c1ccco1)/c1ccco1 ?
VIM-2 inhibitor: -2.1; eIF4H FP inh: 102.7*; MLLE-PAM2 inh: 12.1; PABP polyA inh: active; IMP-1 inhibitor: -0.1

How did COC(=O)COc1ccc(/C=N/NS(=O)(=O)c2ccccc2)cc1 do in these assays?
VIM-2 inhibitor: -1.6; eIF4H FP inh: -6.1; MLLE-PAM2 inh: -51.4; PABP polyA inh: inactive; IMP-1 inhibitor: -4.5

Results for O=C(Cc1cccc2ccccc12)NN1C(=O)CSC1=S ?
VIM-2 inhibitor: -3.0; eIF4H FP inh: -14.3; MLLE-PAM2 inh: -66.6; PABP polyA inh: inactive; IMP-1 inhibitor: -0.4

What do the screens show for `NC(=O)c1cc[n+](Cc2ccccc2Cl)cc1`?
VIM-2 inhibitor: -1.1; eIF4H FP inh: -13.9; MLLE-PAM2 inh: -2.3; PABP polyA inh: inactive; IMP-1 inhibitor: -4.9
